PMC6176901 (ChemMedChem, 2018)

Assays:
[1] = cited from earlier work
[2] = tested on: K562-TAX (acute myeloid leukemia, overexpressing the P-glycoprotein); experiment: Cytotoxic MTS assay, K562-TAX; format: cell-based; settings: 72 h, read-out: Cytotoxic activity IC50, K562-TAX
Procedure, shortened: (§1)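 Human lines grown in DMEM/RPMI 1640 with 10% fetal calf serum; CEM-DNR and K562-TAX sublines selected in rising daunorubicin or paclitaxel. Seeded at 25000–35000 cells/mL in 384-well plates; DMSO solutions added at time zero; 72 h at 37 °C, 5% CO2. MTS added for 1–4 h; OD at 490 nm. Survival versus control wells; IC50 from dose-response curves. Technical duplicates, ≥3 biological replicates.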

hERManI = settings: read-out: Ki for hERManI (in AspMan column); cited from earlier work
[3] = tested on: CEM-DNR (T-lymphoblastic leukemia, daunorubicin resistant); experiment: Cytotoxic MTS assay, CEM-DNR; format: cell-based; settings: Homo sapiens, 72 h, read-out: Cytotoxic activity IC50, CEM-DNR
Procedure, shortened: as §1

Cytotoxic MTS assay, BJ = format: cell-based; settings: human, BJ cells (non-malignant fibroblasts)
Procedure, shortened: as §1

[4] = tested on: A549 (human lung adenocarcinoma); experiment: Cytotoxic MTS assay, A549; format: cell-based; settings: A549, 72 h, read-out: Cytotoxic activity IC50, A549
Procedure, shortened: as §1

[5] = tested on: K562 (acute myeloid leukemia); experiment: Cytotoxic MTS assay, K562; format: cell-based
Procedure, shortened: as §1

[6] = tested on: U2OS (Human Bone Osteosarcoma Epithelial Cells); experiment: Cytotoxic MTS assay, U2OS; format: cell-based; settings: 72 h, read-out: Cytotoxic activity IC50, U2OS
Procedure, shortened: as §1

[7] = Cytotoxic MTS assay, MRC-5; format: cell-based; settings: human, MRC-5 cells (non-malignant lung fibroblasts)
Procedure, shortened: as §1

[8] = tested on: CCRF-CEM (T-lymphoblastic leukemia); experiment: Cytotoxic MTS assay, CCRF-CEM; format: cell-based; settings: Homo sapiens, 72 h, read-out: Cytotoxic activity IC50, CCRF-CEM
Procedure, shortened: as §1

[9] = tested on: cancer and non-malignant cell lines; experiment: Cytotoxic MTS assay, statements over several cell lines; format: cell-based; settings: read-out: cytotoxicity, range over sensitive lines
Procedure, shortened: as §1

[10] = target: LMan (human lysosomal α-mannosidase); settings: read-out: LMan IC50 (in LManII column); ref 9a; cited from earlier work
[11] = target: GMII (human Golgi α-mannosidase II); settings: ref 9a, cited from earlier work

SMILES	pKa ligand, Water pH=7, calculated by Sladek et al. [1]	IC50 [2] [µM]	Ki (hERManI) [µM]	IC50 [3] [µM]	IC50 at 72 h (Cytotoxic MTS assay, BJ) [µM]	IC50 [4] [µM]	IC50 ([5]; Homo sapiens, K562, 72 h, read-out: Cytotoxic activity IC50, K562) [µM]	K562 inhibition, in words ([5]; non-resistant K562)	IC50 [6] [µM]	IC50 at 72 h [7] [µM]	IC50 [8] [µM]	IC50 [9] [µM]	IC50 [10] [µM]	IC50 ([11]; read-out: GMII IC50 (in GMIIb column)) [µM]	Selectivity index, LMan/GMII [11]
O[C@H]1[C@H]2[C@H](O)CCCN2C[C@H]1O [Compound 1, (1S,2R,8R,8aR)-trihydroxy-indolizidine]	7.8	137 ± 13	> 10000	132 ± 20	> 200	> 200	> 200	did not inhibit	> 200	> 200	113 ± 12	110 to 140	–	–	–
OC[C@@H](O)[C@H]1NC[C@@H](O)[C@H]1O [Compound 24, 1,4-dideoxy-1,4-imino-D-mannitol]	6.6	–	–	–	–	–	–	–	–	–	–	–	13	100	–
OC[C@@H](O)[C@@H]1[C@H](O)[C@H](O)CN1Cc1ccccc1 [Compound 25]	–	–	–	–	–	–	–	–	–	–	–	–	–	–	2
